Screening data (PubChem BioAssay)
Mdm2 ligase inh = MDM2-luciferase reporter signal enhancers, primary screen, MDM2 E3 ligase inhibitor project, cell-based, luminescence, 1536-well; E3 ubiquitin-protein ligase Mdm2 (Homo sapiens), Q00987; cell-based MDM2 ubiquitination luciferase reporter, 2 h; 0 = plate control, 100 = twice control, blank-subtracted; signal enhancement, % at 5 µM; hit rate 0.11% among 210,000;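 active means signal enhancement of 30% or more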;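 further: luminescence tracks abundance of the self-degrading MDM2-luciferase fusion protein; higher signal means inhibition of MDM2 E3 ligase activity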
Target sequence (Q00987 whole entry, looked up, the tested form may be a part): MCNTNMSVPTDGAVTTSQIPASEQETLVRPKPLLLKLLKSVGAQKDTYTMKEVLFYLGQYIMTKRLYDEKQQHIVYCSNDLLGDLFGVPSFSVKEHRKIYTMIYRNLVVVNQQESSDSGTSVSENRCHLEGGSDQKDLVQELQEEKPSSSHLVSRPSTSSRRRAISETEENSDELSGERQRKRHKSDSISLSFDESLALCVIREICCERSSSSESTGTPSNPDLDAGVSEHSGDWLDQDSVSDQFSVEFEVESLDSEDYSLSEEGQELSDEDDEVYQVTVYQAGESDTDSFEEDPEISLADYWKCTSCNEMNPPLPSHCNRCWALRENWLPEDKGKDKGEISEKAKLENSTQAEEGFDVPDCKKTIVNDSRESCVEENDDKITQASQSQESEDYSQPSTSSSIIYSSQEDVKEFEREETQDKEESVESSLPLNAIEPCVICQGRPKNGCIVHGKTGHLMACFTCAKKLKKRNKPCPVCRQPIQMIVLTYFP
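Timing – 2 h compound exposure at 37 °C · Assay system – mammalian cells stably expressing self-ubiquitinating, self-degrading MDM2 E3–luciferase fusion · Amount – 2000 cells seeded into each well · Measure – % luminescence enhancement versus blank-corrected plate control mean · Measured by – SteadyLite luminescence, 15 min reagent step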
S1P3 antag = S1P3 receptor antagonists, primary screen, cell-based | hit rate 0.27% among 170,000 | inhibition, % at 4.98 µM | CHO S1P3 NFAT-BLA reporter, FRET fluorescence, antagonist mode | Sphingosine 1-phosphate receptor 3 (Homo sapiens), Q99500 | AID 485, 2006;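 active means inhibition above the plate cutoff, the mean inhibition of test wells on that plate plus 3 SD, cut at about 28% in these data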;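 further: cells challenged with S1P at its EC80 of 0.8 µM; blue over green emission ratio from cleaved BLA substrate after 4 h stimulation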
Hsp70 activator = Hsp70 transcriptional activators, primary screen, cell-based, HeLa, Hsp70 promoter luciferase, luminescence, 10 µM. HeLa Hsp70 promoter luciferase reporter; scaled: vehicle 0, proteasome-inhibitor control 100%. activation, % at 10 µM. hit rate 0.04% among 200,000. AID 1203, 2008;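 active means activation above the mean across all tested compounds plus 3 SD, cutoff set per campaign, cut at about 5.5% in these data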
CHOP inh = inhibitors of CHOP promoter induction, primary screen, cell-based, unfolded protein response, luciferase reporter; CHO-K1 CHOP-promoter luciferase, tunicamycin-induced, 15-18 h; inhibition, % at 10 µM; hit rate 3.8% among 220,000;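 active means compounds that reduced the stress-induced luciferase reporter signal by more than about 70% of percent inhibition, limit read from the data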
Large screens that a line does not name were inactive. Sampled rows, rich in hits. Any-hit rate of the full collection: about 4%.

Cc1ccc(CN2CCSc3sccc3C2=O)cc1	none
COc1ccc(CC(=O)Nc2ccc(N3CCOCC3)cc2)cc1S(=O)(=O)N1CCOCC1	none (no result: Mdm2 ligase inh, Hsp70 activator)
O=C(C1=NN(c2ccccc2)C2C(=O)N(c3ccc(Cl)cc3)C(=O)C12)c1ccccc1 (stereo unspecified)	none
Cc1nn(-c2ccc(F)cc2)c(Cl)c1/C=C1\C(=O)Nc2ccccc21	CHOP inh 93.7
C[C@@H](Oc1ccc(Oc2cnc3ccc(Cl)cc3n2)cc1)C(=O)O	none (no result: Mdm2 ligase inh, S1P3 antag, Hsp70 activator)
NC(=O)CC(NC(=O)Cc1ccc(Br)cc1)c1ccc(NCc2ccc(F)cc2)c([N+](=O)[O-])c1 (stereo unspecified)	CHOP inh 93 (no result: S1P3 antag, Hsp70 activator)
Cc1cc(NS(=O)(=O)c2ccc(NC(=O)C(c3ccccc3)c3ccccc3)cc2)no1	CHOP inh 91 (no result: S1P3 antag)
N#Cc1c(N)nc2c(c1-c1ccccc1)CCCC2	none
Cc1cccc(C)c1Oc1nc(-c2ccccc2)ncc1S(=O)(=O)c1ccccc1	none (no result: S1P3 antag)
CCOc1ccc(C(=O)Nc2cc(-c3nc4ccccc4[nH]3)ccc2C)cc1[N+](=O)[O-]	none (no result: S1P3 antag)
CCN1CCN(Cc2ccc(NC(=O)c3cc(NC(=O)N4CCNC4=O)cc(OC)c3)cc2C(F)(F)F)CC1	none (no result: S1P3 antag, Hsp70 activator)
Cc1c(C(=O)NCc2cccnc2)oc2ccc(S(=O)(=O)N3CC(C)CC(C)C3)cc12 (stereo unspecified)	CHOP inh 102
CCOC(=O)c1ccc(NC(=S)Nc2cccc(C)n2)cc1	CHOP inh 74
O=C(CNc1ccccc1)N/N=C/c1cn(-c2ccccc2)nc1-c1ccccc1	CHOP inh 95.9
CC(C)(C)NC(=O)NC(=O)CN1CCN(c2ncc(C(F)(F)F)cc2Cl)CC1	CHOP inh 78 (no result: S1P3 antag)
COc1cc2c(cc1OC)C(c1ccc(-c3cc(Cl)ccc3Cl)o1)=NCC2	CHOP inh 84.6 (no result: S1P3 antag)
Cc1ccc(NC2=C(C(=O)c3ccccc3)N(C)S(=O)(=O)c3ccccc32)cc1	CHOP inh 95 (no result: S1P3 antag)
Cc1sc(NC(=O)c2sc3nc4c(C)cccc4cc3c2N)c(C#N)c1C	none (no result: S1P3 antag)
O=c1c2cc(Cl)ccc2nc(-c2ccc(Cl)c(Cl)c2)n1O	CHOP inh 102.3 (no result: Mdm2 ligase inh, Hsp70 activator)
CSCc1nc2scc(-c3ccccc3)c2c(=O)[nH]1	none
COc1ccc(N(C(=O)c2cnccn2)C(C(=O)NC2CCCCC2)c2ccc(Cl)cc2)cc1 (stereo unspecified)	none (no result: Mdm2 ligase inh, S1P3 antag, CHOP inh)
CCc1c(C)sc(NC(=O)C2CC2)c1C(=O)OC(C)C	CHOP inh 81
Cc1ccn2c(C(=O)CSc3ccccc3Cl)c(C)nc2c1	CHOP inh 73 (no result: S1P3 antag)
CCn1c(CCCOc2ccc(Cl)cc2Cl)nnc1SCC(=O)Nc1cc(F)ccc1C	CHOP inh 84
Cc1ccc(/C=C2\OC(=O)c3ccccc32)cc1	none (no result: S1P3 antag)
CCOC(CNC(=O)Cc1c(C)nc2c(-c3ccccc3)c(C)nn2c1C)OCC	none
CN(CCN1CCc2ccccc2C1)Cc1nc(Cc2ccccc2F)no1	none
CCc1nc(SCC(=O)Nc2nnc(CC)s2)c2c(C)c(C)sc2n1	CHOP inh 96 (no result: S1P3 antag)
O=C(Nc1ccc2oc(-c3cccnc3)nc2c1)c1ccc(Br)o1	CHOP inh 77 (no result: S1P3 antag)
Cc1nnc(-c2cnn(C)c2N)n1Cc1cccc(Cl)c1	none (no result: Mdm2 ligase inh, S1P3 antag)
Cc1ccc(C(=O)CC(=O)c2cccc(F)c2)c(O)c1	CHOP inh 89 (no result: S1P3 antag)
CCC(=O)NC(c1ccccc1Cl)c1c(O)ccc2ccccc12 (stereo unspecified)	none
CC1=NNC(=O)/C1=C\c1cn(-c2ccccc2)nc1-c1cccs1	CHOP inh 110
CC(=O)Oc1c(Sc2ccccc2[N+](=O)[O-])c(C)nn1C(C)(C)C	CHOP inh 74.7
COc1cccc(N(C(=O)Cn2nnc(-c3ccc(Cl)cc3)n2)C(C(=O)NCC2CCCO2)c2ccc(C)cc2)c1 (stereo unspecified)	CHOP inh 80.4
COc1ccc2nc3ccccc3nc2c1NC(=O)c1ccc(Br)cc1	CHOP inh 79
O=C(CCCN1C(=O)/C(=C/c2ccccc2Cl)SC1=S)NNC(=O)c1ccccc1	CHOP inh 86 (no result: Mdm2 ligase inh)
CCc1cc(-c2nc(N)ncc2-c2csc(C)n2)c(O)cc1OC	none
Cc1cc(Cl)ccc1OCCCC(=O)N/N=C/c1cccc([N+](=O)[O-])c1	CHOP inh 88.0 (no result: Mdm2 ligase inh)
CC1CCCCN1S(=O)(=O)c1ccc(C(=O)Nc2nnc(-c3ccccc3Cl)o2)cc1 (stereo unspecified)	CHOP inh 77
CCN1C(=O)C(CC(=O)Nc2ccc(Cl)cc2)N(NC(=O)c2ccncc2)C1=S (stereo unspecified)	none (no result: Hsp70 activator)
CC1CCCN(c2ncnc3c2cnn3-c2ccc(Cl)cc2)C1 (stereo unspecified)	CHOP inh 76 (no result: Hsp70 activator)
NC(=O)CC(NC(=O)c1ccc(Br)cc1)c1ccc(NCCc2ccc(F)cc2)c([N+](=O)[O-])c1 (stereo unspecified)	none (no result: S1P3 antag, Hsp70 activator)
COc1cc(/C=C(/C#N)C(=O)Nc2ccccc2)c(Br)cc1OCc1ccc(C(=O)O)cc1	CHOP inh 79.5 (no result: Hsp70 activator)
COc1cccc(-c2csc(N3CCN(C(=S)Nc4ccc(Cl)cc4)CC3)n2)c1	CHOP inh 71 (no result: S1P3 antag)
Oc1nc(Nc2ccc(Cl)cc2Cl)sc1/C=C1\C=Nc2ccccc21	CHOP inh 73
COC(=O)CCn1nnc(-c2ccc(C(C)C)cc2)n1	CHOP inh 88
CC(C/C=N/NC(=O)COc1cc(Cl)ccc1Cl)c1ccccc1 (stereo unspecified)	CHOP inh 79 (no result: S1P3 antag)
Cc1cc(Cl)ccc1OCC(=O)NCCCCc1ccccc1	none
CC1(C)CC(=O)/C(=C\c2cccc([N+](=O)[O-])c2)C(C)(C)N1	none
Cc1ccc(-c2cc(C(F)F)nc(NCC3CCCO3)n2)cc1 (stereo unspecified)	CHOP inh 86 (no result: S1P3 antag)
O=C(CN1CCC(O)(c2ccc3c(c2)OCO3)CC1)OC1CCCCC1	none
O=C1CC(c2ccco2)CC(O)=C1C=Nc1ccc(Br)cc1 (stereo unspecified)	CHOP inh 87.4 (no result: S1P3 antag)
COC(=O)c1cn[nH]c1NC(=S)Nc1ccc(C)cc1Cl	none (no result: S1P3 antag)
CCOc1ccc(C(=O)Nc2ccccc2-c2ccccc2)cc1Cl	CHOP inh 81 (no result: S1P3 antag)
CCN1/C(=C\C(=S)Nc2ccccc2)Sc2ccccc21	none
Clc1cccc(CSc2ncn(-c3ccccc3)n2)c1	CHOP inh 92.5 (no result: Mdm2 ligase inh, S1P3 antag)
O=C(O)COc1ccccc1/C=N/NC(=O)CSc1nnc(SCc2cccc3ccccc23)s1	none (no result: Hsp70 activator)
Cc1cccc(N(CC(=O)NC(C)C)C(=O)c2ccc(N3CCCC3)nc2)c1	none
CCOC(=O)CSc1c(-c2cccs2)[nH]c2ccccc12	none
COc1ccc(/C=N\NC(=O)C2=NNC(=O)C2C)cc1 (stereo unspecified)	none (no result: S1P3 antag)
CCNC(=S)N/N=C/c1ccc(OCCOc2ccccc2C)cc1	CHOP inh 85 (no result: S1P3 antag)
Cc1ccc2nc(-c3sc4nc(C)cc(C)c4c3N)[nH]c2c1	CHOP inh 91.5 (no result: S1P3 antag)
CCCc1cc(=O)[nH]c(SCC(=O)Nc2nc(-c3ccccc3)cs2)n1	none
